Measured values reported in ChEMBL document CHEMBL3822375, “Preclinical Characterization of 3β-(N-Acetyl l-cysteine methyl ester)-2aβ,3-dihydrogaliellalactone (GPA512), a Prodrug of a Direct STAT3 Inhibitor for the Treatment of Prostate Cancer” (J Med Chem, 2016).

Key:
[1] = Antiproliferative activity against human DU145 cells after 72 hrs by WST-1 proliferation assay; format: functional, cell-based; settings: DU-145, 72 h
Summary of the method: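 Cells in RPMI-1640 (DU145, LNCaP, LNCaP-IL6+) or HAM's F-12 (PC3) with 10% FBS. DU145 and LNCaP-IL6+ seeded at 2 000 cells/well, LNCaP and PC3 at 5 000 cells/well, adhered 24 h, then exposed to compound for 72 h. WST-1 absorbance read at 450 nm with 630 nm reference. Background subtracted; expressed as percent of untreated cells.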

[2] = Chemical stability of the compound in phosphate buffer saline assessed as half life at 10 uM at pH 7.4 by LC-MS/MS analysis; format: physicochemical; settings: phosphate buffered saline
Summary of the method: (§1)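 Compound diluted from DMSO (or methanol) stock to 10 µM, 2% solvent final, n=2. Matrix was 0.1 M PBS pH 7.4, or […] HCl with 2 mg/mL NaCl adjusted to pH 1.2. Mixed on a shaker; sampled at nominal 5, 15, 30 and 60 min plus T=0. LC-MS/MS with internal standard; % remaining relative to T=0. Formation of parent also monitored.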

Mus musculus [3] = assay: AUC (0 to infinity) in mouse plasma assessed as galiellalactone level at 10 mg/kg, po by LC-MS/MS analysis; format: ADME, organism-based; parameters: dose 10 mg/kg, route oral, time infinity; settings: in vivo
Summary of the method: (§2)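 Single dose to mice; oral, iv or ip as listed, in 5% DMSO/50 mM citrate buffer pH 4.0 (dosing solutions 0.5, 2 or 5 mg/mL). Oral dosing at 20 mL/kg. Terminal blood under barbiturate anaesthesia at eight time-points to 8 h, n=3 mice per time-point, EDTA plasma. Acetonitrile precipitation with internal standard, LC-MS/MS against plasma calibration lines. Non-compartmental analysis on mean data, trapezoidal AUC.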

Mus musculus [4] = assay: Apparent half life in mouse plasma assessed as galiellalactone level at 10 mg/kg, po by LC-MS/MS analysis; format: ADME, organism-based; settings: in vivo; summary of the method: as §2
Mus musculus [5] = assay: Cmax in mouse plasma assessed as galiellalactone level at 10 mg/kg, po by LC-MS/MS analysis; format: ADME, organism-based; parameters: dose 10 mg/kg, route oral; settings: in vivo; summary of the method: as §2
Mus musculus [6] = assay: Tmax in mouse plasma assessed as galiellalactone level at 10 mg/kg, po by LC-MS/MS analysis; format: ADME, organism-based; settings: in vivo
Mus musculus [7] = assay: AUC (0 to t) in mouse plasma assessed as galiellalactone level at 10 mg/kg, po by LC-MS/MS analysis; format: ADME, organism-based; settings: in vivo; summary of the method: as §2
[8] = Half life of compound in acidic buffer at pH 1.2 at 10 uM by LC-MS analysis; format: physicochemical; summary of the method: as §1
Hepatocyte = assay: Drug level in mouse hepatocytes treated with 3-beta-(N-Acetyl-L-cysteine methyl ester)-2a-beta,3-dihydrogaliellalactone measured after 2 hrs by UPLC-MS analysis; format: ADME, cell-based
Summary of the method: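 Cryopreserved mouse hepatocytes in Celsis InVitro HI medium, pH 7.4, 37 °C, with 10 µM initial compound from DMSO stock. Sampled at 0 and 120 min, quenched with an equal volume of acetonitrile, analysed by UPLC/Q-TOF-MS. Viability checked by Trypan blue.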

C[C@H]1C[C@H]2CC[C@H]3OC(=O)C([C@@H]1SCc1ccccc1)[C@@]23O (stereo partly specified)
IC50 [1]: 9.68 µM
half-life at 10 µM [2]: > 2.5 h

C[C@H]1C[C@H]2CC[C@H]3OC(=O)C([C@@H]1Sc1ccccc1)[C@@]23O (stereo partly specified)
AUC (Mus musculus [3]): 41 µg/mL/min
t1/2(app) (Mus musculus [4]): 3.17 h
Cmax (Mus musculus [5]): 478 ng/mL
Tmax (Mus musculus [6]): 0.25 h
AUCt (Mus musculus [7]): 36 µg/mL/min

CCOC(=O)[C@H](CS[C@H]1C2C(=O)O[C@@H]3CC[C@H](C[C@@H]1C)[C@]23O)NC(C)=O (stereo partly specified)
AUC (Mus musculus [3]): 22 µg/mL/min
t1/2(app) (Mus musculus [4]): 1.08 h
Cmax (Mus musculus [5]): 263 ng/mL
Tmax (Mus musculus [6]): 0.5 h
AUCt (Mus musculus [7]): 20 µg/mL/min

COC(=O)[C@H](CS[C@H]1C2C(=O)O[C@@H]3CC[C@H](C[C@@H]1C)[C@]23O)NC(=O)[C@@H](N)C(C)C (stereo partly specified)
AUC (Mus musculus [3]): 101 µg/mL/min
t1/2(app) (Mus musculus [4]): 2.15 h
Cmax (Mus musculus [5]): 949 ng/mL
Tmax (Mus musculus [6]): 0.5 h
AUCt (Mus musculus [7]): 97 µg/mL/min
half-life at 10 µM [2]: 1.1 h

COC(=O)[C@@H](N)CS[C@H]1C2C(=O)O[C@@H]3CC[C@H](C[C@@H]1C)[C@]23O (stereo partly specified)
AUC (Mus musculus [3]): 102 µg/mL/min
t1/2(app) (Mus musculus [4]): 4.63 h
Cmax (Mus musculus [5]): 788 ng/mL
half-life at 10 µM [8]: > 2.5 h
IC50 [1]: 4.51 µM
Tmax (Mus musculus [6]): 0.5 h
AUCt (Mus musculus [7]): 85 µg/mL/min
half-life at 10 µM [2]: 0.367 h

CC(=O)N[C@@H](CS[C@H]1C2C(=O)O[C@@H]3CC[C@H](C[C@@H]1C)[C@]23O)C(N)=O (stereo partly specified)
IC50 [1]: 9.2 µM
half-life at 10 µM [2]: > 2.5 h

CC(=O)N[C@@H](CS[C@H]1C2C(=O)O[C@@H]3CC[C@H](C[C@@H]1C)[C@]23O)C(=O)O (stereo partly specified)
half-life at 10 µM [8]: 1.9 h
Drug metabolism (Hepatocyte): metabolite_detected
half-life at 10 µM [2]: 0.9 h
